According to PMC3839042 (Biochemistry, 2013):

What was measured:
S100B [1] = target: T1, S100B (Homo sapiens, UniProt P04271); assay: Acrylamide dynamic quenching of peptide Trp in S100B complex; assay type: binding; settings: Stern-Volmer constant
T1 sequence (P04271 2-92 limits assumed): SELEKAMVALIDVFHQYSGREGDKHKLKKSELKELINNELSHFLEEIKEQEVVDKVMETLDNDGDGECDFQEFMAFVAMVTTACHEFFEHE
Procedure, shortened: (§1)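 Trp quenching was run on 4–8 μM peptide with or without saturating S100 protein, in binding buffer (20 mM Tris, 0.2 mM EDTA, 1 mM TCEP, pH 7.5) containing 5 mM CaCl2 or 5 mM EDTA. Acrylamide was titrated to about 0.6 M final. Intensities were dilution-corrected, fitted to a modified Stern-Volmer equation with a static term, and averages reported.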

S100A2 [2] = target: T2, S100A2 (Homo sapiens, UniProt P29034); assay: Acrylamide dynamic quenching of peptide Trp in S100A2 complex; assay type: binding; settings: Stern-Volmer constant
Procedure, shortened: as §1

S100A2 [3] = target: T2, S100A2; assay: ITC titration of TRTK12 peptides with S100A2; settings: heat capacity change upon binding, slope of ΔHcal vs temperature
S100P [4] = target: T3, S100P (Homo sapiens, UniProt P25815); assay: ITC titration of TRTK12 peptides with S100P; assay type: binding; settings: for ΔCp, exp: heat capacity change upon binding, slope of ΔHcal vs temperature, ITC
T3 sequence (P25815 1-95): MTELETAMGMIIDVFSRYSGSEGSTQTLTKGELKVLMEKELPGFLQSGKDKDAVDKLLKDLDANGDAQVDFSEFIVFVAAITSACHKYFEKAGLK

S100P [5] = target: T3, S100P; assay: Steady-state emission fluorescence titration with S100P; assay type: binding; settings: Trp emission
S100B [6] = target: T1, S100B; assay: ITC titration of TRTK12 peptides with S100B; assay type: binding
[7] = ITC fit, Equation 1, 5 mM CaCl2

T2 sequence (P29034 whole entry): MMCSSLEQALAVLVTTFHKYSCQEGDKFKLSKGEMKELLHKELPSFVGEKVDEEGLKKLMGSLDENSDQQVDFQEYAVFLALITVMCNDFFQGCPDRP

CC[C@H](C)[C@H](NC(=O)[C@H](CCCCN)NC(=O)[C@H](CC(N)=O)NC(=O)[C@H](Cc1c[nH]c2ccccc12)NC(=O)[C@H](CC(=O)O)NC(=O)[C@@H](NC(=O)[C@H](CCCCN)NC(=O)[C@@H](NC(=O)[C@H](CCCNC(=N)N)NC(=O)[C@H](C)NC(C)=O)[C@@H](C)O)[C@@H](C)CC)C(=O)N[C@@H](CC(C)C)C(=O)N[C@@H](CO)C(N)=O [TRTKM1]
S100B+Peptide KSV (S100B [1]; saturating S100B, 5 mM CaCl2): 2.4 ± 0.1 M⁻¹
S100A2+Peptide KSV (S100A2 [2]; 5 mM CaCl2): 4.3 ± 0.2 M⁻¹
ΔCp, exp (S100A2 [3]): −0.8 ± 0.1 kJ·mol^−1·K^−1
ΔCp, exp (S100P [4]): −0.9 ± 0.1 kJ·mol^−1·K^−1

CC[C@H](C)[C@H](NC(=O)[C@H](CCCCN)NC(=O)[C@H](CC(N)=O)NC(=O)[C@H](Cc1c[nH]c2ccccc12)NC(=O)[C@H](CC(=O)O)NC(=O)[C@H](C)NC(=O)[C@H](CCCCN)NC(=O)[C@@H](NC(=O)[C@H](CCCNC(=N)N)NC(=O)[C@@H](NC(C)=O)[C@@H](C)O)[C@@H](C)O)C(=O)N[C@@H](CC(C)C)C(=O)N[C@@H](CO)C(N)=O [TRTKM5]
S100B+Peptide KSV (S100B [1]; saturating S100B, 5 mM CaCl2): 2.8 ± 0.1 M⁻¹
S100A2+Peptide KSV (S100A2 [2]; 5 mM CaCl2): 8.9 ± 0.2 M⁻¹
changes in the emission fluorescence intensity of the tryptophan upon peptide binding or dissociation (S100P [5]): no observable changes
ΔCp, exp (S100A2 [3]): −0.9 ± 0.1 kJ·mol^−1·K^−1
ΔCp, exp (S100P [4]): −1.2 ± 0.1 kJ·mol^−1·K^−1

CC[C@H](C)[C@H](NC(=O)[C@H](CCCCN)NC(=O)[C@@H](NC(=O)[C@H](CCCNC(=N)N)NC(=O)[C@@H](NC(C)=O)[C@@H](C)O)[C@@H](C)O)C(=O)N[C@@H](C)C(=O)N[C@@H](Cc1c[nH]c2ccccc12)C(=O)N[C@@H](CC(N)=O)C(=O)N[C@@H](CCCCN)C(=O)N[C@H](C(=O)N[C@@H](CC(C)C)C(=O)N[C@@H](CO)C(N)=O)[C@@H](C)CC [TRTKM6]
S100B+Peptide KSV (S100B [1]; in the presence of 150mM NaCl): 3.7 ± 0.1 ^a M^−1
S100A2+Peptide KSV (S100A2 [2]; in the presence of 150mM NaCl): 4.7 ± 0.1 ^a M^−1
changes in the emission fluorescence intensity of the tryptophan upon peptide binding or dissociation (S100P [5]): no observable changes
ΔCp, exp (S100A2 [3]): −0.7 ± 0.1 kJ·mol^−1·K^−1
ΔCp, exp (S100P [4]): −0.9 ± 0.1 kJ·mol^−1·K^−1

CC[C@H](C)[C@H](NC(=O)[C@H](C)NC(=O)[C@H](CC(N)=O)NC(=O)[C@H](Cc1c[nH]c2ccccc12)NC(=O)[C@H](CC(=O)O)NC(=O)[C@@H](NC(=O)[C@H](CCCCN)NC(=O)[C@@H](NC(=O)[C@H](CCCNC(=N)N)NC(=O)[C@@H](NC(C)=O)[C@@H](C)O)[C@@H](C)O)[C@@H](C)CC)C(=O)N[C@@H](CC(C)C)C(=O)N[C@@H](CO)C(N)=O [TRTKM9]
S100B+Peptide KSV (S100B [1]; saturating S100B, 5 mM CaCl2): 7.2 ± 0.2 M⁻¹
S100A2+Peptide KSV (S100A2 [2]; 5 mM CaCl2): 6.1 ± 1.1 M⁻¹
changes in the emission fluorescence intensity of the tryptophan upon peptide binding or dissociation (S100P [5]): no observable changes
Kd (S100B [6]): 1700 ± 100 nM
ΔCp, exp (S100A2 [3]): −0.4 ± 0.1 kJ·mol^−1·K^−1
ΔCp, exp (S100P [4]): −1.0 ± 0.1 kJ·mol^−1·K^−1

CC[C@H](C)[C@H](NC(=O)[C@H](CCCCN)NC(=O)[C@@H](NC(=O)[C@H](CCCNC(=N)N)NC(=O)[C@@H](NC(C)=O)[C@@H](C)O)[C@@H](C)O)C(=O)N[C@@H](CC(=O)O)C(=O)N[C@@H](Cc1c[nH]c2ccccc12)C(=O)N[C@@H](CC(N)=O)C(=O)N[C@@H](CCCCN)C(=O)N[C@@H](C)C(=O)N[C@@H](CC(C)C)C(=O)N[C@@H](CO)C(N)=O [TRTKM10]
S100B+Peptide KSV (S100B [1]; saturating S100B, 5 mM CaCl2): 7.5 ± 0.1 M⁻¹
ΔCp, exp (S100P [4]): −1.3 ± 0.1 kJ·mol^−1·K^−1

CC[C@H](C)[C@H](NC(=O)[C@H](CCCCN)NC(=O)[C@H](CC(N)=O)NC(=O)[C@H](Cc1c[nH]c2ccccc12)NC(=O)[C@H](CC(=O)O)NC(=O)[C@@H](NC(=O)[C@H](CCCCN)NC(=O)[C@@H](NC(=O)[C@H](CCCNC(=N)N)NC(=O)[C@@H](NC(C)=O)[C@@H](C)O)[C@@H](C)O)[C@@H](C)CC)C(=O)N[C@@H](C)C(=O)N[C@@H](CO)C(N)=O [TRTKM11]
S100B+Peptide KSV (S100B [1]; saturating S100B, 5 mM CaCl2): 7.2 ± 0.1 M⁻¹
S100A2+Peptide KSV (S100A2 [2]; 5 mM CaCl2): 8.7 ± 0.2 M⁻¹
stoichiometry n (peptides per S100B dimer) (S100B [6]; [7]): 1
ΔCp, exp (S100A2 [3]): −1.6 ± 0.1 kJ·mol^−1·K^−1
stoichiometry n (peptides per S100P dimer) (S100P [4]; [7]): 1
ΔCp, exp (S100P [4]): −1.8 ± 0.1 kJ·mol^−1·K^−1
